Among the data in ChEMBL document CHEMBL1132570, “Synthesis of cytotoxic indenoisoquinoline topoisomerase I poisons” (1999) are GI50 and Top1 cleavage activity values, retold here.

Usually GI50 stands for the concentration giving 50% growth inhibition. The low end stands for more potent growth inhibition, the high end for less potent growth inhibition.

The structures appear in SMILES notation.

One experiment deals with HOP-62. Description: Cytotoxicity against lung HOP-62 human cancer cell line. It is filed as functional. Put shortly:
(§1)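 GI50 = concentration giving 50% growth inhibition, from a screen of about 55 human cancer cell lines over a 10^-8 to 10^-4 M test range. Values come from two determinations where a population standard deviation is shown, otherwise from single determinations.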

In the next experiment the test system is MDA-MB-435. Description: In vitro cytotoxicity against MDA-MB-435 (Human breast cancer) cell line. The format is functional. Put shortly: as §1
For experiment [1], the system named is DU-145. Description: Cytotoxicity against prostate DU-145 human cancer cell line. The format is functional. Put shortly: as §1
The next experiment deals with OVCAR-3. As to the kind of experiment: Cytotoxicity against ovarian OVCAR-3 human cancer cell line. It is filed as functional. The procedure, abridged: as §1
Another experiment concerns UACC-62. Description: In vitro cytotoxicity against UACC-62 (Human melanoma) cell line. It is filed as functional. The procedure, abridged:
as §1

The next experiment concerns HCT-116. As to the kind of experiment: Cytotoxicity against colon HCT116 human cancer cell line. It is filed as functional. The procedure, abridged: as §1
Experiment [2] concerns the target T1, DNA topoisomerase 1 (Homo sapiens) (UniProt P11387).
T1 sequence (whole entry): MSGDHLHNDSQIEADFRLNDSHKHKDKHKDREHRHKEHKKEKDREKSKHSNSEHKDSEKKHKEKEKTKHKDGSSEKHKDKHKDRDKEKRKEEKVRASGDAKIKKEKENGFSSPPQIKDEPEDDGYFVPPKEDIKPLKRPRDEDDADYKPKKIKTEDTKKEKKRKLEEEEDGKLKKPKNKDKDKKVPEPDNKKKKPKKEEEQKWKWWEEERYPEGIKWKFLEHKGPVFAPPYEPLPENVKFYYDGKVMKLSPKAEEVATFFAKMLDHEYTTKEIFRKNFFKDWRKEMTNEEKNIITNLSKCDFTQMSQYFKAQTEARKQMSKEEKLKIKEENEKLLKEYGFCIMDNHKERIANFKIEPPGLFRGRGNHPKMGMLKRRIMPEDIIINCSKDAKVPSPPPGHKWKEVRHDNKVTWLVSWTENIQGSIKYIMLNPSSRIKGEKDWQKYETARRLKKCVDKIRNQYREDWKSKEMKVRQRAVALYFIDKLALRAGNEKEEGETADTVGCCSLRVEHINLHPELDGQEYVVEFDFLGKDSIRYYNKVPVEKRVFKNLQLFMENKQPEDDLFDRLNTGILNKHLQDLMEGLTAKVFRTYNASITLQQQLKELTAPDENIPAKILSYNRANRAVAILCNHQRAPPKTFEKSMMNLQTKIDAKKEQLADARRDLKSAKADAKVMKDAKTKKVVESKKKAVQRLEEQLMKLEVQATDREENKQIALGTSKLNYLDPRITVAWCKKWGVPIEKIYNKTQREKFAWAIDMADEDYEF
Description: The activity was examined against DNA topoisomerase I mediated DNA cleavage using 3''-End-labelled 161 BP plasmid DNA; +/- less than 20% of the activity of 1 uM camptothecin. The procedure, abridged: (§2)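 A 161 bp PvuII–HindIII fragment of pBluescript SK(–) was 3'-end-labeled at the HindIII site with [α-32P]dCTP by Klenow fill-in. About 50 000 dpm per reaction was incubated with top1 and drug (0.1–300 μM) at 30 °C for 30 min, then stopped with 0.5% SDS (final). Products were run on 16% polyacrylamide/7 M urea gels at 51 °C and imaged by phosphorimager.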

For experiment [3], the target named is T1, DNA topoisomerase 1 (Homo sapiens). As to the kind of experiment: The activity was examined against DNA topoisomerase I mediated DNA cleavage using 3''-End-labelled 161 BP plasmid DNA.+/- indicates less than 20% of the activity of 1 uM camptothecin. Put shortly: as §2
The target is the same in experiment [4]. Description: The activity was examined against DNA topoisomerase I mediated DNA cleavage using 3'-End-labelled 161 BP plasmid DNA; 0 indicates inactive. The procedure, abridged: as §2
The subject of another experiment is SN12C. As to the kind of experiment: In vitro cytotoxicity against SN12C (Human renal cancer) cell line. It is filed as functional. Put shortly: as §1
Experiment [5] relates to DU-145. Description: Compound was tested for its cytotoxicity against prostate DU-145 Human cancer cell line. The format is functional. Put shortly:
as §1

Experiment [6] relates to SF-539. As to the kind of experiment: Compound was tested for its cytotoxicity against CNS SF-539 Human cancer cell line. The format is functional. Put shortly: as §1
The target in experiment [7] is T1, DNA topoisomerase 1 (Homo sapiens). Description: The activity was examined against DNA topoisomerase I mediated DNA cleavage using 3'-End-labelled 161 BP plasmid DNA.0 indicates inactive. The procedure, abridged:
as §2

Experiment [8] has the same target. As to the kind of experiment: The activity was examined against DNA topoisomerase I mediated DNA cleavage using 3''-End-labelled 161 BP plasmid DNA; + indicates between 20 and 50% of the activity 0f 1 uM camptothecin. The procedure, abridged:
as §2

The test system of experiment [9] is SF-539. Description: Compound was tested for its cytotoxicity against CNS SF-539 cell line. The format is functional. The settings on record: Homo sapiens. The procedure, abridged: as §1
Experiment [10] deals with T1, DNA topoisomerase 1 (Homo sapiens). As to the kind of experiment: The activity was examined against DNA topoisomerase I mediated DNA cleavage using 3''-End-labelled 161 BP plasmid DNA. +/- indicates less than 20% of the activity 0f 1 uM camptothecin. The procedure, abridged: as §2
For experiment [11] the target is unchanged. Description: The activity was examined against DNA topoisomerase I mediated DNA cleavage using 3''-End-labelled 161 BP plasmid DNA. +/- less than 20% of the activity 0f 1 uM camptothecin. Put shortly:
as §2

Experiment [12] has the same target. Description: The activity was examined against DNA topoisomerase I mediated DNA cleavage using 3''-End-labelled 161 BP plasmid DNA. +/- indicates less than 20% of the activity of 1 uM camptothecin. Put shortly:
as §2

For experiment [13] the target is unchanged. As to the kind of experiment: The activity was examined against DNA topoisomerase I mediated DNA cleavage using 3'-End-labelled 161 BP plasmid DNA. 0 indicates inactive. The procedure, abridged:
as §2

Experiment [14] concerns SF-539. As to the kind of experiment: Compound was tested for its cytotoxicity against CNS SF-539 Human cancer cell line.

On to `COc1cc2c3c(n(Cc4ccccc4)c(=O)c2cc1OC)-c1cc2c(cc1C3=O)OCO2`, for which the GI50 in the experiment on HOP-62 was 12 µM; with MDA-MB-435, above 100 µM; with DU-145 [1], 4 µM; with OVCAR-3, above 100 µM; in the experiment on UACC-62 it was 50 µM; in the experiment on HCT-116, above 100 µM. Moreover, the Top1 cleavage activity entry in [2] was “+/-”.

In the case of `CCN1C(=O)c2cc(OC)c(OC)cc2[C@H]2C(=O)c3cc4c(cc3[C@H]21)OCO4`, the GI50 with HOP-62 is 0.29 µM; in the experiment with MDA-MB-435 it was 0.45 µM; in the experiment on DU-145 [1], 0.42 µM; in the experiment on OVCAR-3, 0.44 µM; in the experiment with UACC-62, 0.18 µM; in the experiment with HCT-116 it was 0.29 µM. In experiment [3], the Top1 cleavage activity result is given as “+/-”.

In the case of `Cn1c2c(c3ccccc3c1=O)C(=O)c1cc(OCc3ccccc3)c(OCc3ccccc3)cc1-2`, in [4], the Top1 cleavage activity came to 0. For the same molecule, the GI50 in the experiment with HOP-62 was 72 µM; in the experiment with MDA-MB-435, above 100 µM; in the experiment on SN12C, 88 µM; in the experiment with OVCAR-3 it was above 100 µM; in the experiment on DU-145 [5] it was above 100 µM; in the experiment with SF-539 [6] it was above 100 µM. Moreover, the results for the GI50 in the experiment on UACC-62 and with HCT-116 were 93 µM and above 100 µM, respectively.

With `COc1cc2c3c(n(C)c(=O)c2cc1OC)-c1cc(OCc2ccccc2)c(OCc2ccccc2)cc1C3=O`, the GI50 with HOP-62 is 46 µM; with MDA-MB-435 it was above 100 µM; in the experiment on DU-145 [1] it was above 100 µM; in the experiment on SN12C, above 100 µM; in the experiment with OVCAR-3 it was 58 µM; in the experiment on SF-539 [6] it was 39 µM. Further, the GI50 in the experiment on UACC-62 is above 100 µM; in the experiment on HCT-116 it was 80 µM. The same molecule showed a Top1 cleavage activity in experiment [7] of 0.

For the molecule `O=C1c2ccccc2-c2c1c1ccccc1c(=O)n2CCCCO`, the Top1 cleavage activity in [8] is 20-50% of the activity 0f 1 uM camptothecin. For the same molecule, the GI50 with HOP-62 was 13 µM; with MDA-MB-435, above 100 µM; in the experiment on DU-145 [1], above 100 µM; with SN12C it was 7.4 µM; in the experiment on OVCAR-3, 74 µM; in the experiment with UACC-62, 4.4 µM. The values for the GI50 with SF-539 [9] and in the experiment with HCT-116 were 4.6 µM and 3.2 µM, respectively.

`COc1cc2c(cc1OC)[C@H]1C(=O)c3cc(OS(C)(=O)=O)c(OC)cc3[C@H]1N(C)C2=O`: in [10], the Top1 cleavage activity result is listed as “+/-”.

For the molecule `CCn1c2c(c3cc(OC)c(OC)cc3c1=O)C(=O)c1cc3c(cc1-2)OCO3`, the GI50 in the experiment with HOP-62 came to 2.2 µM; in the experiment with MDA-MB-435, 2.6 µM; in the experiment on DU-145 [1], 2.3 µM; in the experiment with SN12C it was 3.6 µM; in the experiment with OVCAR-3 it was 3 µM; with SF-539 [6] it was 2 µM. For the same molecule, the GI50 came to 2.1 µM in the experiment with UACC-62 and 2.6 µM with HCT-116. In addition, the Top1 cleavage activity result in experiment [11] is recorded as “+/-”.

For `COc1cc2c(cc1OC)[C@H]1C(=O)c3cc4c(cc3[C@H]1N(C)C2=O)OCO4`, the Top1 cleavage activity entry in experiment [12] is “+/-”. The GI50 in the experiment with HOP-62 was found to be 9.4 µM; in the experiment with MDA-MB-435, 17 µM; in the experiment on DU-145 [1], 4.1 µM; in the experiment with SN12C, 2.1 µM; with OVCAR-3, 6.7 µM; with SF-539 [6] it was 3.1 µM. Also, the GI50 with UACC-62 is 0.42 µM; in the experiment with HCT-116, 2 µM.

As for `COc1cc2c(c(OC)c1OC)C(=O)c1c-2n(C)c(=O)c2ccccc12`, the GI50 in the experiment on HOP-62 is 24 µM; in the experiment with DU-145 [1], above 100 µM; in the experiment with SN12C, above 100 µM; with OVCAR-3 it was above 100 µM; in the experiment with SF-539 [14], above 100 µM. This molecule displayed a Top1 cleavage activity in [13] of 0.
